# In ChEMBL document CHEMBL1129951, “Synthesis and antitumor evaluation of new thiazolo[5,4-b]quinoline derivatives” (J Med Chem, 1997):
# Experiments:
# [1] = test system: A549; assay: In vitro cytotoxicity against A-549 (human lung carcinoma) cell line.; format: functional, cell-based
# In short: (§1)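 Growth-inhibition screen adapted from Bergeron et al. Cells were kept in exponential growth in EMEM with 5% FCS, 10^-2 M sodium bicarbonate, penicillin G and streptomycin (0.1 g/L each) and 2.0 mM L-glutamine. P-388 was grown as a suspension and seeded at 1 × 10^4 cells/well. A-549 and HT-29 were grown as monolayers and seeded at 2 × 10^4 cells/well.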
# [2] = test system: P388; assay: In vitro cytotoxicity against P-388 (mouse leukemia) cell line.; format: functional, cell-based; in short: as §1
# [3] = test system: HT-29; assay: In vitro cytotoxicity against HT-29 (human colon) cell line.; format: functional, cell-based; in short: as §1
# [4] = pKa value was determined by differential pulse polarography; format: physicochemical
SMILES,IC50 [1],IC50 [2],IC50 [3],pKa [4]
Cc1ccc2nc3sc(N4CCN(C)CC4)nc3c(O)c2c1,29.6 µM,16.9 µM,17 µM,10
CSc1nc2c(O)c3cc(F)ccc3nc2s1,> 66.1 µM,> 66.1 µM,> 66.1 µM,5.7
Cc1ccc2nc3sc(S(C)(=O)=O)nc3c(O)c2c1,> 60.4 µM,> 60.4 µM,> 60.4 µM,4
CSc1nc2c(O)c3cc(C)ccc3nc2s1,> 66.9 µM,> 66.9 µM,> 66.9 µM,4.6
CCN(CC)CCCNc1c2ccccc2nc2sc(SC)nc12,6 µM,6 µM,6 µM,7.5
CS(=O)(=O)c1nc2c(O)c3cc(F)ccc3nc2s1,6 µM,6 µM,6 µM,5.5
CN1CCN(c2nc3c(O)c4ccccc4nc3s2)CC1,18.8 µM,18.8 µM,18.8 µM,8.6
CSc1nc2c(O)c3ccccc3nc2s1,> 70.2 µM,> 70.2 µM,> 70.2 µM,5.9
CS(=O)(=O)c1nc2c(O)c3ccccc3nc2s1,32.4 µM,32.4 µM,32.4 µM,5.2
CCN(CC)CCNc1nc2c(O)c3ccccc3nc2s1,7.22 µM,5.76 µM,7.22 µM,9.3
CN1CCN(c2nc3c(O)c4cc(F)ccc4nc3s2)CC1,> 56.4 µM,> 56.4 µM,> 56.4 µM,8
CSc1nc2c(N(C)CCCN(C)C)c3ccccc3nc2s1,12.1 µM,12.1 µM,12.1 µM,6.5
CCN(CC)CCCNc1c2cc(C)ccc2nc2sc(SC)nc12,5.4 µM,5.4 µM,5.4 µM,7.9
CCN(CC)CCNc1nc2c(O)c3cc(C)ccc3nc2s1,5.6 µM,3.3 µM,3.3 µM,8.4
CCN(CC)CCNc1nc2c(O)c3cc(F)ccc3nc2s1,2.9 µM,1.65 µM,5 µM,8.3
Oc1c2ccccc2nc2sc(Cl)nc12,11.6 µM,5.3 µM,11.6 µM,5.9
Oc1c2cc(F)ccc2nc2sc(Cl)nc12,7.4 µM,7.4 µM,7.4 µM,4.9
Cc1ccc2nc3sc(Cl)nc3c(O)c2c1,34.6 µM,34.6 µM,34.6 µM,5
